In PMC11659308 (Communications Chemistry, 2024):
Values belong to the molecule of their own block, whether it stands above or below them. Peptide text beside a SMILES is read from it.

Experiments:
[1] = Asn-Gly isomerisation kinetics followed by time-dependent 1D 1H-NMR; type: physicochemical; conditions: for k2 (Suc→β-Asp) / k3 (Suc→α-Asp) / t1/2, half-life of the Asn species: 1H-NMR time course, 50 mM Na2HPO4 buffer; for k2 (Suc→β-Asp) / k3 (Suc→α-Asp): COPASI fit; for t1/2, half-life of the Asn species: chemical stability
Summary of the method: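 Acetylated Asn-Gly-Xxx-Ala amide tetrapeptide (~1 mg) in 50 mM (final) Na2HPO4 with D2O and DSS/NaN3. pH set with 0.1 M HCl/NaOH. Heated samples sonicated 1 min. 1D 1H spectra at 5–120 min and beyond, until reactant fell below ~10%. COSY/TOCSY assignment. Relative integrals fitted to Asn→Suc (irreversible), Suc⇌β-Asp and Suc⇌α-Asp kinetic model.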

[2] = estimated; cited from earlier work
[3] = native versus reduced and unfolded forms; cited from earlier work

t1/2, half-life of the Asn species ([1]; pH 7.4, 28 °C): 76.6 h
t1/2, half-life of the Asn species ([1]; pH 7.4, 37 °C): 19.1 h
t1/2, half-life of the Asn species ([1]; pH 7.4, 46 °C): 9.4 h
t1/2, half-life of the Asn species ([1]; pH 7.4, 55 °C): 3.0 h
Molecule: CC(=O)N[C@@H](CC(N)=O)C(=O)NCC(=O)N[C@@H](CCCCN)C(=O)N[C@@H](C)C(N)=O [-NGKA-] (Ac-NGKA-NH2)
k2 (Suc→β-Asp) ([1]; pH 7.4, 28 °C): 0.334 h⁻¹
k3 (Suc→α-Asp) ([1]; pH 7.4, 28 °C): 0.174 h⁻¹
k2 (Suc→β-Asp) ([1]; pH 7.4, 37 °C): 0.643 h⁻¹
k3 (Suc→α-Asp) ([1]; pH 7.4, 37 °C): 0.255 h⁻¹
k2 (Suc→β-Asp) ([1]; pH 7.4, 46 °C): 2.30 h⁻¹
k3 (Suc→α-Asp) ([1]; pH 7.4, 46 °C): 1.150 h⁻¹
k2 (Suc→β-Asp) ([1]; pH 7.4, 55 °C): 4.00 h⁻¹
k3 (Suc→α-Asp) ([1]; pH 7.4, 55 °C): 0.134 h⁻¹
activation Gibbs free energy of the rate-determining initial step (succinimide formation), ∆G‡(1) ([1]; pH 7.4, Arrhenius, slope of ln k1 vs 1/T (28-55 °C)): 87.3 kJ/mol
change in Gibbs free energy of the β-Asp formation step, ∆G‡(2) ([1]; pH 7.4, Arrhenius, slope of ln k2 vs 1/T (28-55 °C)): 85.9 kJ/mol

Molecule: CNC(C)=O [N-methylacetamide]
pKa, deprotonation of the amide group [2]: 18

B1: native ribonuclease A: native ribonuclease A, compared with its reduced and unfolded forms (protein, UniProt P61823 27-150, looked up)
Ribonuclease pancreatic: KETAAAKFERQHMDSSTSAASSSNYCNQMMKSRNLTKDRCKPVNTFVHESLADVQAVCSQKNVACKNGQTNCYQSYSTMSITDCRETGSSKYPNCAYKTTQANKHIIVACEGNPYVPVHFDASV
times less prone to asparagine isomerisation than its reduced and unfolded forms [3]: ~ 30 times
